These compounds were tested on Rattus norvegicus (assay: In vivo inhibition of carrageenan-induced hyperalgesia in rats).
Assay type: functional
In short: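 Fasted male Wistar rats (200-230 g) given oral drug, then 0.1 mL 1% carrageenan into the left hind paw 1 h later. At 5 h, walking difficulty was scored 0-2 by a blinded observer. Percentage inhibition was taken against vehicle, and ED50 was found by linear regression over four doses (6-8 rats/group).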

Structure (SMILES) | ED50 [mg/kg]
CS(=O)(=O)c1ccc(-c2coc(=O)n2-c2ccc(F)cc2)cc1 | 2.5
COc1ccc2c(c1)c(CC(=O)O)c(C)n2C(=O)c1ccc(Cl)cc1 [INDOMETHACIN] | 1.2
CS(=O)(=O)c1ccc(-c2coc(=O)n2-c2ccc(F)cc2F)cc1 | 21
CS(=O)(=O)c1ccc(-c2coc(=O)n2-c2ccccc2F)cc1 | 32
COc1ccc2cc([C@H](C)C(=O)O)ccc2c1 [NAPROXEN] | 5.2
Cc1oc(=O)n(-c2ccc(F)cc2)c1-c1ccc(S(N)(=O)=O)cc1 | 14
Cc1oc(=O)n(-c2ccccc2)c1-c1ccc(S(N)(=O)=O)cc1 | 7.7

Each compound was assayed on Rattus norvegicus (assay: Effect on non perforated ulcers(NPU) at the dose of 10 mg/kg.).
Assay type: functional
In short: (§1)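 Male Wistar rats (150-175 g), fed freely, 10/group, dosed orally once daily for 4 consecutive days in 0.5% methyl cellulose/0.1% Tween. Anaesthetised 24 h after last dose; cardiac blood taken for hemoglobin. Whole intestine opened and scored macroscopically for perforated and nonperforated ulcers (index 0-3); value is ulcer score per incidence (% animals with ulcers).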

Structure (SMILES) | Ulcer score
COc1ccc2c(c1)c(CC(=O)O)c(C)n2C(=O)c1ccc(Cl)cc1 [INDOMETHACIN] | 300

Each compound was assayed on Rattus norvegicus (assay: Effect on perforated ulcers(PU) at the dose of 10 mg/kg.).
Assay type: functional
In short: as §1

Structure (SMILES) | Ulcer score
COc1ccc2c(c1)c(CC(=O)O)c(C)n2C(=O)c1ccc(Cl)cc1 [INDOMETHACIN] | 280

What follows are compounds tested on Rattus norvegicus (assay: In vivo inhibition of carrageenan-induced air pouch in rats).
Assay type: functional
In short: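 Air pouch made in fasted male Wistar rats (150-175 g, 6/group) by injecting 20 mL air subcutaneously on the back on day 0. Oral gavage on day 3, then 5 mL 0.4% carrageenan into the pouch 1 h later.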

Structure (SMILES) | ED35 [mg/kg]
COc1ccc2c(c1)c(CC(=O)O)c(C)n2C(=O)c1ccc(Cl)cc1 [INDOMETHACIN] | 2
COc1ccc2cc([C@H](C)C(=O)O)ccc2c1 [NAPROXEN] | 1.4

The compounds below were run against Prostaglandin G/H synthase 1 (Homo sapiens, UniProt P23219).
Prostaglandin G/H synthase 1, sequence (P23219 whole entry): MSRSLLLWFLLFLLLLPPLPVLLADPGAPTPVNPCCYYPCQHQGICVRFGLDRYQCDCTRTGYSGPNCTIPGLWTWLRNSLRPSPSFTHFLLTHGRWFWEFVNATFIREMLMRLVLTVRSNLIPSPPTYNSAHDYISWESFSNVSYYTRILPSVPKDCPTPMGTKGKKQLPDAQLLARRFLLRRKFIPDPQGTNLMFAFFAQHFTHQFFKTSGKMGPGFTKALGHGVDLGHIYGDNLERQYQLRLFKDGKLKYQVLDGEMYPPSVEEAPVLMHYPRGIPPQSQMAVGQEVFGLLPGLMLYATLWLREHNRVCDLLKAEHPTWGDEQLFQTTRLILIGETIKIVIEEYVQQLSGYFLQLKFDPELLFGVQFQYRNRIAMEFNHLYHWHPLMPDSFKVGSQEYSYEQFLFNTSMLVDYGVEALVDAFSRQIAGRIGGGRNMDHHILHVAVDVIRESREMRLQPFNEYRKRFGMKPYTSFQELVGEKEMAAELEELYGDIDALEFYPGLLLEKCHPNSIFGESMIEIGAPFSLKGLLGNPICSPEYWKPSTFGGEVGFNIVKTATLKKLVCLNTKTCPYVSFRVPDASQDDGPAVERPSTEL

Structure (SMILES) | IC50 [µM]
CS(=O)(=O)c1ccc(-c2coc(=O)n2-c2ccc(F)cc2)cc1 | 5.1
CS(=O)(=O)c1ccc(-c2coc(=O)n2-c2ccc(F)cc2F)cc1 | 6.94
CS(=O)(=O)c1ccc(-c2coc(=O)n2-c2ccccc2F)cc1 | 13.4
Cc1oc(=O)n(-c2ccccc2)c1-c1ccc(S(N)(=O)=O)cc1 | 49.3

Now from value to compound:

IC50 [µM] | Structure (SMILES)
45.8 | Cc1oc(=O)n(-c2ccc(F)cc2)c1-c1ccc(S(N)(=O)=O)cc1
13.6 | CS(=O)(=O)c1ccc(-c2coc(=O)n2-c2ccc(Cl)cc2)cc1
11.6 | Cc1ccc(-n2c(-c3ccc(S(C)(=O)=O)cc3)coc2=O)cc1

What follows are compounds tested on Rattus norvegicus (assay: In vivo inhibition of adjuvant arthritis in rats).
Assay type: functional

Structure (SMILES) | ED50 [mg/kg]
CS(=O)(=O)c1ccc(-c2coc(=O)n2-c2ccc(F)cc2)cc1 | 2.8
COc1ccc2c(c1)c(CC(=O)O)c(C)n2C(=O)c1ccc(Cl)cc1 [INDOMETHACIN] | 0.22
CS(=O)(=O)c1ccc(-c2coc(=O)n2-c2ccc(F)cc2F)cc1 | 2.5
CS(=O)(=O)c1ccc(-c2coc(=O)n2-c2ccccc2F)cc1 | > 3
COc1ccc2cc([C@H](C)C(=O)O)ccc2c1 [NAPROXEN] | 6.1
Cc1oc(=O)n(-c2ccc(F)cc2)c1-c1ccc(S(N)(=O)=O)cc1 | 3
Cc1oc(=O)n(-c2ccccc2)c1-c1ccc(S(N)(=O)=O)cc1 | > 3

The compounds below were run on Rattus norvegicus (assay: Inhibition of carrageenan paw edema in rats).
Assay type: functional
In short: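 Fasted male Wistar rats (150-175 g, 6/group) dosed orally in 0.5% methyl cellulose/0.1% Tween (10 mL/kg). One hour later, 0.1 mL 1% carrageenan in saline was given subcutaneously into the left hind paw.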

Structure (SMILES) | ED35 [mg/kg]
CS(=O)(=O)c1ccc(-c2coc(=O)n2-c2ccc(Cl)cc2)cc1 | 10
CS(=O)(=O)c1ccc(-c2coc(=O)n2-c2ccc(F)cc2)cc1 | 0.6
COc1ccc2c(c1)c(CC(=O)O)c(C)n2C(=O)c1ccc(Cl)cc1 [INDOMETHACIN] | 1
CS(=O)(=O)c1ccc(-c2coc(=O)n2-c2ccc(F)cc2F)cc1 | 1.4
CS(=O)(=O)c1ccc(-c2coc(=O)n2-c2ccccc2F)cc1 | 2.4
COc1ccc2cc([C@H](C)C(=O)O)ccc2c1 [NAPROXEN] | 0.45
Cc1oc(=O)n(-c2ccc(F)cc2)c1-c1ccc(S(N)(=O)=O)cc1 | 1.1
Cc1oc(=O)n(-c2ccccc2)c1-c1ccc(S(N)(=O)=O)cc1 | 1.7

What follows are compounds tested on Rattus norvegicus (assay: In vivo inhibition of pyresis in rats).
Assay type: functional
In short: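 Male Wistar rats (180-200 g, 6/group) were injected subcutaneously with 15% yeast extract in saline ([…]) and fasted overnight. Next morning rectal temperature was taken, and oral dosing followed 1 h later. Temperature was recorded hourly for 5 h.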

Structure (SMILES) | ED50 [mg/kg]
COc1ccc2c(c1)c(CC(=O)O)c(C)n2C(=O)c1ccc(Cl)cc1 [INDOMETHACIN] | 1.5
COc1ccc2cc([C@H](C)C(=O)O)ccc2c1 [NAPROXEN] | 0.8

Species: Rattus norvegicus
Assay: Hemoglobin levels in the different assays ranged from 11.5-14.7 g/dl.
Assay type: functional

Structure (SMILES) | Hgb levels [g/dL]
COc1ccc2c(c1)c(CC(=O)O)c(C)n2C(=O)c1ccc(Cl)cc1 [INDOMETHACIN] | 5.7
COc1ccc2cc([C@H](C)C(=O)O)ccc2c1 [NAPROXEN] | 7.5
